Active and inactive are the calls of the source. No cut-off for these calls is given here.
What was measured:
N2a = experiment: Decrease in 7-DHC levels in Dhcr7-deficient mouse Neuro2a cells at 1 uM by LC-MS/GC-MS analysis; assay type: functional, cell-based
Procedure, shortened: (§1)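 Dhcr7-deficient Neuro2a cells (13000/well, 0.5% FBS medium) on predeposited compound, 24 h at 37 °C. Hoechst-stained and imaged to count cells. Lysed in methanol containing isotope-labelled sterol standards, derivatized with PTAD 20 min at RT, then isocratic C18 UPLC-MS/SRM. Remaining extract silylated with BSTFA for GC-MS, quantified against d7-cholesterol. Follow-up runs in triplicate.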

[1] = molecular target: T1, Delta(24)-sterol reductase (Mus musculus) (UniProt Q8VCH6); experiment: Inhibition of C-24 reductase in Dhcr7-deficient mouse Neuro2a cells assessed as increase in desmosterol levels at 1 uM by LC-MS/GC-MS analysis; assay type: cell-based; procedure, shortened: as §1
T1 sequence (whole entry): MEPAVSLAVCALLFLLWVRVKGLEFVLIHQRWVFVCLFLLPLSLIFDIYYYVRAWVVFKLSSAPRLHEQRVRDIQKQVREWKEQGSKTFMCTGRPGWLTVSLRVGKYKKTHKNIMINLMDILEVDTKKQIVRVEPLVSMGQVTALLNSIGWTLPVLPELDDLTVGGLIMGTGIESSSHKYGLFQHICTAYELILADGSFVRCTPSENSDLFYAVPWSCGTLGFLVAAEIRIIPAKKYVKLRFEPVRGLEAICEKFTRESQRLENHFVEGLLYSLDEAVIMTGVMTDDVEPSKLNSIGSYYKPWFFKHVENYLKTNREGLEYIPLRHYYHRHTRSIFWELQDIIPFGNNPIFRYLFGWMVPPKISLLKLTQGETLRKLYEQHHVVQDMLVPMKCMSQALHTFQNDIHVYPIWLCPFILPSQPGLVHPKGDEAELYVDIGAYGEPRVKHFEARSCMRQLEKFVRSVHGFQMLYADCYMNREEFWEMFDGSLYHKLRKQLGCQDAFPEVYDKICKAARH

[2] = molecular target: T1, Delta(24)-sterol reductase (Mus musculus); experiment: Inhibition of C-24 reductase in Dhcr7-deficient mouse Neuro2a cells assessed as increase in zymosterol levels at 1 uM by LC-MS/GC-MS analysis; assay type: cell-based; procedure, shortened: as §1
[3] = molecular target: T1, Delta(24)-sterol reductase (Mus musculus); experiment: Inhibition of DR24 in Dhcr7-deficient mouse Neuro2a cells assessed as decrease in 7-DHC levels at 1 uM by LC-MS/GC-MS analysis; assay type: cell-based; procedure, shortened: as §1
[4] = molecular target: T2, 3-beta-hydroxysteroid-Delta(8),Delta(7)-isomerase (Mus musculus) (UniProt P70245); experiment: Inhibition of delta 8-7 isomerase in Dhcr7-deficient mouse Neuro2a cells assessed as decrease in 7-DHC levels at 1 uM by LC-MS/GC-MS analysis; assay type: cell-based; procedure, shortened: as §1
T2 sequence (whole entry): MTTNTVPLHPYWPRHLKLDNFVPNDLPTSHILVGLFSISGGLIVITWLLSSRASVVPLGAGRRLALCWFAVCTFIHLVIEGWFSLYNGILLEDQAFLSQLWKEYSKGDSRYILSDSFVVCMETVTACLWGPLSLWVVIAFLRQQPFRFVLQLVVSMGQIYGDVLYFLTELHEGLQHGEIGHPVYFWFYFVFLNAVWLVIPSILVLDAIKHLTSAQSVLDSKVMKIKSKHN

[5] = molecular target: T2, 3-beta-hydroxysteroid-Delta(8),Delta(7)-isomerase (Mus musculus); experiment: Inhibition of delta 8-7 isomerase in mouse Neuro2a cells assessed as decrease in 7-DHC levels at 1 uM by LC-MS/GC-MS analysis; assay type: cell-based
Procedure, shortened: (§2)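 Control Neuro2a cells (10000/well, 0.5% FBS) on compound, 24 h. Hoechst cell count, then methanol lysis with labelled standards (d7-7-DHC, 13C3-desmosterol, 13C3-lanosterol), PTAD derivatization 20 min at RT, UPLC-MS SRM. GC-MS of silylated extract for further sterols.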

[6] = molecular target: T1, Delta(24)-sterol reductase (Mus musculus); experiment: Inhibition of DR24 in mouse Neuro2a cells assessed as decrease in 7-DHC levels at 1 uM by LC-MS/GC-MS analysis; assay type: cell-based; procedure, shortened: as §2
[7] = molecular target: T2, 3-beta-hydroxysteroid-Delta(8),Delta(7)-isomerase (Mus musculus); experiment: Inhibition of delta 8-7 isomerase in Dhcr7-deficient mouse Neuro2a cells assessed as decrease in 7-DHC levels at 200 nM after 24 hrs by LC-MS analysis; assay type: cell-based
Procedure, shortened: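 384-well screen: Dhcr7-deficient Neuro2a cells (13000/well) dispensed in 0.5% FBS medium onto predeposited compound (five wells each at 20 and 200 nM) and incubated 24 h at 37 °C. Nuclei Hoechst-stained and counted by automated imaging. Cells lysed in MeOH with deuterated and 13C standards, then derivatised with PTAD for 20 min at RT. 7-DHC measured by isocratic UPLC-MS (SRM) and expressed as pg per cell; DMSO wells served as controls.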

Fibroblast = experiment: Decrease in cholesterol levels in human SLOS fibroblasts at 10 nM after 5 days by LC-MS/GC-MS analysis; assay type: functional, cell-based
Procedure, shortened: (§3)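 SLOS patient skin fibroblasts (passage 8–20) grown in 96-well plates in delipidated serum with compound for 5 days; three different SLOS lines. Sterols quantified by PTAD-derivatized UPLC-MS plus GC-MS; 7-DHC expressed as percentage of untreated cells.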

[8] = molecular target: 3-beta-hydroxysteroid-Delta(8),Delta(7)-isomerase (Homo sapiens) (UniProt Q15125); experiment: Inhibition of delta 8-7 isomerase in human SLOS fibroblasts assessed as decrease in 7-DHC levels at 10 nM after 5 days by LC-MS/GC-MS analysis; procedure, shortened: as §3
Chain of 3-beta-hydroxysteroid-Delta(8),Delta(7)-isomerase (Homo sapiens) (Q15125 whole entry): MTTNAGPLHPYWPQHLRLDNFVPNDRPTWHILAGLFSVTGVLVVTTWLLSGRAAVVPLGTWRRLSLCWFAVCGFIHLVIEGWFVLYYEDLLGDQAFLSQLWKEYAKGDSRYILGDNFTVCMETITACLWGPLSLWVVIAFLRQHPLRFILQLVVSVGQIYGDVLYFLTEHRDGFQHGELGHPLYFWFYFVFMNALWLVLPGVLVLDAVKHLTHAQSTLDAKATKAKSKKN

[9] = molecular target: T1, Delta(24)-sterol reductase (Mus musculus); experiment: Inhibition of DR24 in Dhcr7-deficient mouse Neuro2a cells assessed as decrease in 7-DHC levels at 200 nM after 24 hrs by LC-MS analysis; assay type: cell-based
Procedure, shortened: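 384-well screen: Dhcr7-deficient Neuro2a cells (13000/well, 0.5% FBS) with compound at 20 or 200 nM (five wells each), 24 h at 37 °C. Cells counted after Hoechst imaging, then methanol lysis with d7-7-DHC standard, PTAD derivatization 20 min at RT, UPLC-MS SRM (7-DHC 560→365). Read-out is pg 7-DHC per cell.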

[10] = Cytotoxicity against human SLOS fibroblasts at 5 uM after 5 days by Cell Titer assay; assay type: cell-based; conditions: fibroblast, 120 h
[11] = molecular target: T3, Delta(24)-sterol reductase (Homo sapiens) (UniProt Q15392); experiment: Inhibition of DR24 in human SLOS fibroblasts assessed as decrease in 7-DHC levels at 10 nM after 5 days by LC-MS/GC-MS analysis; procedure, shortened: as §3
T3 sequence (whole entry): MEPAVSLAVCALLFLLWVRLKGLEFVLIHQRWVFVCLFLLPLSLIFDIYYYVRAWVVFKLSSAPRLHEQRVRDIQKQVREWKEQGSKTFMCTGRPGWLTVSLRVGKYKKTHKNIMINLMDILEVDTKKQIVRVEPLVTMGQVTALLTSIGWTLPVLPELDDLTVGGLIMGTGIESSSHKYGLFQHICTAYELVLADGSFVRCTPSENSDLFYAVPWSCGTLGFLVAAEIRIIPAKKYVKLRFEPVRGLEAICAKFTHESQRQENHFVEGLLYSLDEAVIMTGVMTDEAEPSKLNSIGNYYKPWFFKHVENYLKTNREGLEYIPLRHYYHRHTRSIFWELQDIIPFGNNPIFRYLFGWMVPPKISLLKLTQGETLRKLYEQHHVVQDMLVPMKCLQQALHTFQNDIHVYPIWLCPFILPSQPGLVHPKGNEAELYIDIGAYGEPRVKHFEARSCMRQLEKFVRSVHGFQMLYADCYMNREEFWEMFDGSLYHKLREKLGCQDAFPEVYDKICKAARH

[12] = molecular target: T2, 3-beta-hydroxysteroid-Delta(8),Delta(7)-isomerase (Mus musculus); experiment: Inhibition of delta 8-7 isomerase in Dhcr7-deficient mouse Neuro2a cells assessed as increase in zymosterol levels at 1 uM by LC-MS/GC-MS analysis; assay type: cell-based
Procedure, shortened: (§4)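 Follow-up (verification) assay in 96-well plates, run as the 384-well screen, in triplicate, at varying compound concentrations. Cells counted by Hoechst imaging, washed with PBS, then lysed in MeOH with BHT/TPP and isotope standards (d7-Chol, d7-7-DHC, 13C3-Des, 13C3-Lan). Sterols derivatised with PTAD for 20 min at RT and quantified by C18 UPLC-MS (SRM). Remaining sample silylated with BSTFA and run on GC-MS, quantified against d7-Chol.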

[13] = molecular target: T2, 3-beta-hydroxysteroid-Delta(8),Delta(7)-isomerase (Mus musculus); experiment: Inhibition of delta 8-7 isomerase in Dhcr7-deficient mouse Neuro2a cells assessed as decrease in cholesterol levels at 1 uM by LC-MS/GC-MS analysis; assay type: cell-based; procedure, shortened: as §4
[14] = molecular target: T2, 3-beta-hydroxysteroid-Delta(8),Delta(7)-isomerase (Mus musculus); experiment: Inhibition of delta 8-7 isomerase in Dhcr7-deficient mouse Neuro2a cells assessed as increase in zymostenol levels at 1 uM by LC-MS/GC-MS analysis; assay type: cell-based; procedure, shortened: as §4
[15] = molecular target: T4, Lanosterol 14-alpha demethylase (Mus musculus, UniProt Q8K0C4); experiment: Inhibition of 14 alpha demethylase in Dhcr7-deficient mouse Neuro2a cells assessed as decrease in desmosterol levels at 1 uM by LC-MS/GC-MS analysis; assay type: cell-based; procedure, shortened: as §1
T4 sequence (Q8K0C4 whole entry): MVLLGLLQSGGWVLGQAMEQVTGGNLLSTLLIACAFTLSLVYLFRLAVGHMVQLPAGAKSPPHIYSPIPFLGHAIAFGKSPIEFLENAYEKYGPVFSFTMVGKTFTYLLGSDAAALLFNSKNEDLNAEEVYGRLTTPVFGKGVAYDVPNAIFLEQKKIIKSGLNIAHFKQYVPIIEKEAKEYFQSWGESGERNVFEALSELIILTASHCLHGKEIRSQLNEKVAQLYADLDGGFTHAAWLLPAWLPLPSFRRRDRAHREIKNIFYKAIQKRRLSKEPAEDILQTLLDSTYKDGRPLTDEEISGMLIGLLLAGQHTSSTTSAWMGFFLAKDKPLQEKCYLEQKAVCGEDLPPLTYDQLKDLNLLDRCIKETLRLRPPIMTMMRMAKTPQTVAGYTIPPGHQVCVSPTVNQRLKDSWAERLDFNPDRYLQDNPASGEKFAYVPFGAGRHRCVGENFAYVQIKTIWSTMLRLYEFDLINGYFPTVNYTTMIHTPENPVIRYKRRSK

[16] = molecular target: T4, Lanosterol 14-alpha demethylase; experiment: Inhibition of 14 alpha demethylase in Dhcr7-deficient mouse Neuro2a cells assessed as decrease in 7-DHC levels at 1 uM by LC-MS/GC-MS analysis; assay type: cell-based; procedure, shortened: as §1
[17] = molecular target: T4, Lanosterol 14-alpha demethylase; experiment: Inhibition of 14 alpha demethylase in Dhcr7-deficient mouse Neuro2a cells assessed as increase in cholesterol levels at 1 uM by LC-MS/GC-MS analysis; assay type: cell-based; procedure, shortened: as §1
[18] = molecular target: T4, Lanosterol 14-alpha demethylase; experiment: Inhibition of 14 alpha demethylase in Dhcr7-deficient mouse Neuro2a cells assessed as increase in lanosterol levels at 1 uM by LC-MS/GC-MS analysis; assay type: cell-based; procedure, shortened: as §1
[19] = Antiproliferative activity against Dhcr7-deficient mouse Neuro2a cells at 500 nM; assay type: cell-based; conditions: n2a, 0.5 µM
Procedure, shortened: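 Dhcr7-deficient Neuro2a cells treated with compound; proliferation followed by Hoechst nuclear staining and automated microscope imaging with cell counts per well.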

| SMILES | Activity (N2a) | inhibition [3] | inhibition [4] | Activity (decrease in 7-DHC levels) [5] | Decrease in 7-DHC levels (active/inactive call) [6] | Activity (Fibroblast) | inhibition [8] | Activity [10] | inhibition [11] | further results |
| --- | --- | --- | --- | --- | --- | --- | --- | --- | --- | --- |
| CCCC1O[C@@H]2C[C@H]3[C@@H]4CCC5=CC(=O)C=C[C@]5(C)[C@H]4[C@@H](O)C[C@]3(C)[C@]2(C(=O)CO)O1 (stereo not given in full) | Active |  |  |  |  |  |  |  |  |  |
| Oc1ccc2c(c1)CC[C@H](c1ccccc1)[C@@H]2c1ccc(OCCN2CCCC2)cc1 |  | Active | Active | Active | Active |  |  |  |  | inhibition [1]: Active; inhibition [2]: Active |
| Cc1c(-c2ccc(O)cc2)n(Cc2ccc(OCCN3CCCCCC3)cc2)c2ccc(O)cc12 [BAZEDOXIFENE] |  | Active | Active | Active | Active | inactive | Active | Toxic | Active | inhibition [7]: Active; inhibition [9]: Active |
| C[C@H]1c2cccc(O)c2C(=O)C2=C(O)[C@]3(O)C(=O)C(C(N)=O)=C(O)[C@@H](N(C)C)[C@@H]3[C@@H](O)[C@@H]21 | Active |  |  |  |  |  |  |  |  |  |
| O=C(c1ccc(OCCN2CCCCC2)cc1)c1c(-c2ccc(O)cc2)sc2cc(O)ccc12 [RALOXIFENE] |  | Active | Active | Active | Active | inactive | Active | Toxic | Active | inhibition [1]: Active; inhibition [2]: Active |
| CC/C(=C(\c1ccccc1)c1ccc(OCCN(C)C)cc1)c1ccccc1 [TAMOXIFEN] |  | Active | Active | Active | Active | inactive | Active | Toxic | Active | inhibition [12]: Active; inhibition [13]: Active; inhibition [14]: Active |
| CCN(CC)CCO[C@H]1CC[C@@]2(C)C(=CC[C@@H]3[C@@H]2CC[C@]2(C)C(=O)CC[C@@H]32)C1 | Active |  |  |  |  |  |  |  |  |  |
| Oc1c(Cl)cc(Cl)c2cccnc12 [CHLOROXINE] |  |  |  |  |  |  |  |  |  | inhibition (INH) [15]: Active; inhibition (INH) [16]: Active; inhibition (INH) [17]: Active; inhibition (INH) [18]: Active; Activity [19]: Toxic |
| Oc1c(Cl)cc(Cl)c(Cl)c1Cc1c(O)c(Cl)cc(Cl)c1Cl [HEXACHLOROPHENE] |  |  |  |  |  |  |  |  |  | inhibition (INH) [15]: Active; inhibition (INH) [16]: Active; inhibition (INH) [17]: Active; inhibition (INH) [18]: Active; Activity [19]: Toxic |
